Assay outcomes from PubChem.
Compounds with a hit are over-represented: about 3.3% of the library has one in this group of screens.
5HT1E ag: activates the human 5-HT1E serotonin receptor; P28566; CHO 5-HT1E Ga15 NFAT-bla reporter, FRET; 0% DMSO wells, 100% control agonist wells; activation, % at 6 µM; 65,000 tested, 0.69% active; AID 574;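 active means activation above a set limit, the screen-wide mean activation plus 3 SD, cut at about 8.5% in these data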;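 further: 100% = positive control agonist at 1 µM giving full maximal response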
Target sequence (P28566 whole entry, looked up): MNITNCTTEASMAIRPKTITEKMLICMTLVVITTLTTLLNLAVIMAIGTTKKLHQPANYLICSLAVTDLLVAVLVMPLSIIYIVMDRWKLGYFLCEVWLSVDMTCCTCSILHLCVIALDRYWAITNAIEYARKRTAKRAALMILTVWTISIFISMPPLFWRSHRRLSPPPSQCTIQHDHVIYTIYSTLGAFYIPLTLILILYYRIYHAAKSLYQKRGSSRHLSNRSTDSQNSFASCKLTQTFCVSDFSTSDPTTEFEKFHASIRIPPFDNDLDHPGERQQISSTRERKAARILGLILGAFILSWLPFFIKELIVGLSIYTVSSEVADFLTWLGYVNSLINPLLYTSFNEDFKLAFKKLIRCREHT
5HT1a ag: agonists of human 5-HT1a serotonin receptor. activation, % at 10 µM. CHO 5-HT1a Ga15 NFAT-bla reporter, FRET ratio; 0% basal, 100% maximal reference agonist. 65,000 tested, 0.56% active. AID 567. P08908;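 active means activation above the screen-wide mean activation plus 3 SD, cut at about 19% in these data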;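 further: 0% = DMSO wells and 100% = 5-CT at EC100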
HEK293 NFkB inh: lowers PMA/ionomycin-induced NF-kB signal in HEK293 cells. HEK-293 NF-kB luciferase reporter, luminescence. inhibition, % at 3 µM. 62,000 tested, 0.21% active;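 active means inhibition above the mean of all tested compounds plus 3 SD, cut at about 40% in these data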;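 further: 0% = stimulated DMSO wells and 100% = 10 µM reference inhibitor 5653914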
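System – HEK-293 cells with stable firefly luciferase reporter driven by four HIV NF-kB elements · Doses – one dose, 3 µM · Schedule – 1 h compound pre-incubation, 16 h PMA/ionomycin at 37 °C · Technique – luminescence from luciferase substrate reagent · Measure – percent inhibition normalized per plate to DMSO and reference-inhibitor controls · Replicates – tested once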
5HT1E antag: blocks the human 5-HT1E serotonin receptor. P28566. CHO 5-HT1E Ga15 NFAT-bla reporter, FRET, antagonist. inhibition, % at 6 µM. 65,000 tested, 0.99% active. AID 571;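 active means inhibition above a set limit, the mean inhibition across every tested compound plus 3 SD, cut at about 29% in these data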;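 further: signal is the 460 over 535 nm emission ratio of beta-lactamase substrate; 0% = agonist plus DMSO wells and 100% = wells without agonist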
Jurkat viability: cytotoxic compounds reducing Jurkat cell viability | 56,000 tested, 1.2% active | AID 463 | Jurkat E6.1 viability, ATP luminescence, 48 h | inhibition, % at 4 µM;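 active means inhibition above the mean inhibition of all tested compounds plus 3 SD, cut at about 28% in these data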
5-HT1A blocker: 5-HT1a (human) receptor antagonism; P08908; CHO 5-HT1a Ga15 NFAT-bla reporter, antagonist mode; inhibition, % at 10 µM; 62,000 tested, 0.68% active; AID 612;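 active means inhibition above the mean of all tested compounds plus 3 SD, cut at about 43% in these data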;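 further: receptor stimulated by 5-CT agonist at 100 nM near EC80; beta-lactamase reporter measured by ratiometric fluorescence of a cleavable substrate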
* hit, by the source's call; . = no result given.

SMILES | 5HT1E ag | 5HT1a ag | HEK293 NFkB inh | 5HT1E antag | Jurkat viability | 5-HT1A blocker
COc1cccc(N2C(N)=NC(N)=NC2(C)C)c1 | 0.4 | -4.0 | 9.5 | -5.9 | 66.4* | 2.9
CCOC(=O)c1cccc(N2C(N)=NC(N)=NC2(C)C)c1 | -0.2 | -2.9 | 13.5 | 5.4 | 0.6 | -111.4
Cc1cc(C)n(-c2nc(NCCO)c3c4c(sc3n2)CCCC4)n1 | 0.3 | 44.8* | 10.4 | -12.4 | 9.0 | -19.3
CCOC(=O)c1c(C)c(C(=O)Nc2ccc3c(c2)OCO3)c(C)n1C | -0.2 | -1.9 | 1.2 | 3.8 | -0.3 | 19.6
COc1c2c(nc3occc13)C(CCC(C)(C)O)(OC)C(O)CC2 (centres undefined) | 26.1* | -1.7 | 9.7 | -12.8 | -6.3 | -11.0
CCCn1nc(NC(=O)c2cccs2)c2cc3cc(OC)ccc3nc21 | 1.9 | 6.3 | -5.7 | 18.1 | -5.1 | -15.6
O=C(CN1C(=O)C2C3C=CC(C3)C2C1=O)N1CCc2ccccc2C1 (centres undefined) | -0.3 | -0.3 | 0.7 | 12.1 | 2.5 | -4.9
CC1Cc2ccccc2N1S(=O)(=O)c1cccs1 (centres undefined) | 0.2 | -2.3 | 7.8 | -1.9 | -5.6 | -2.2
O=c1c2cc3ccccc3n2cnn1Cc1ccccc1F | -0.5 | -0.8 | 17.6 | 4.7 | 49.8* | 39.8
CCc1nn(C(C)C(=O)N2CCN(Cc3ccccc3)CC2)c(=O)c2cc3occc3n12 (centres undefined) | 16.1* | -0.2 | 32.4 | -9.5 | 4.4 | -4.9
c1ccc(Oc2ccc(-n3cnnn3)cc2)cc1 | -2.6 | 0.4 | 10.7 | 29.3* | -5.5 | 9.1
Cc1ccc(S(=O)(=O)NCCN=C(CN2CCCC2)NS(=O)(=O)c2ccc(C)cc2)cc1 | -0.3 | 0.0 | 16.9 | -4.0 | -4.6 | 1.5
O=C(Oc1ccccc1)c1ccc(-n2cnnn2)cc1 | 0.4 | -3.4 | 9.0 | -2.6 | -0.4 | 1.8
Cc1cccnc1NCc1ccc(O)c2ncccc12 | 0.8 | 0.4 | 13.1 | 51.1* | 0.7 | 11.8
CCC(C)c1ccc(NC(=O)C2CCCN(c3ncccn3)C2)cc1 (centres undefined) | -0.2 | 0.3 | 7.6 | 0.3 | 61.3* | -4.2
CC(C)OCCCNc1ncnc2c1[nH]c1ccccc12 | 0.8 | -0.9 | 13.6 | 12.3 | 67.3* | 25.8
NC(Cc1ccc2nonc2c1)C(=O)O (centres undefined) | -0.2 | 53.7* | -4.9 | -10.5 | 2.9 | 2.6
Cc1nn(C(C)C(=O)N2CCN(c3ccccn3)CC2)c(=O)c2cc3occc3n12 (centres undefined) | 0.5 | -1.2 | 20.3 | -6.7 | -6.9 | -10.0
Cc1ccc(C)c(C(C)NC(=O)C2C3CCC(O3)C2C(=O)O)c1 (centres undefined) | -1.3 | -0.5 | 9.8 | -6.3 | -0.7 | 7.4
COc1cc2c(cc1OC)-c1cc(OCc3cccnc3)nc(=O)n1CC2 | 0.1 | 1.2 | 21.3 | 24.2 | -2.9 | 0.4
CCn1c(C)nc2cc(C(=O)OCCC(F)(F)F)ccc21 | -0.8 | 26.0* | -4.8 | 0.1 | 1.2 | 6.0
CC(=O)C(C(C)=O)c1c(Cl)c(O)c(O)c2c(C(=O)c3ccccc3)coc12 | -1.0 | -3.0 | 10.1 | 22.6 | 49.3* | 28.7
